Screening data deposited in PubChem by SRMLSC.
Yeast life ext = extends the lifespan of yeast. S. cerevisiae growth with nicotinamide, OD615; deaD strain in restrictive glucose medium. 130,000 compounds, 0.68% hits. inhibition of the nicotinamide effect, % at 10 µM;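 active means inhibition above a set limit, placed 3 SD over the median of all compounds, cut at about 26% in these data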
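Material: Modified budding yeast, DeaD strain | Medium: Restrictive glucose medium | Probe or stimulus: 1.5 mM nicotinamide | Dosing: Single dose 10 µM compound, 0.25% DMSO | Times: 48 h at 30 °C | Technique: OD615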
PostGolgi ctrl = growth of the yeast control strain, post-Golgi counter-screen; inhibition, % at 10 µM; 98,000 compounds, 5% hits; AID 738; efflux-deficient yeast background strain, growth absorbance A615, 16 h
BB579 growth dn = chemicals that inhibit yeast BB579 growth in restrictive medium (lifespan-shortening candidates). S. cerevisiae BB579 growth, OD615, 48 h. inhibition, % at 10 µM. 140,000 compounds, 0.51% hits;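 active means inhibition above a set limit, 3 SD over the mean compound inhibition, cut at about 44% in these data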
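Assay system: S. cerevisiae DeaD strain BB579 yeast. Medium: CSMM-D restrictive synthetic medium containing dextrose (glucose). Times: 4 h cell preincubation, 48 h compound exposure, 30 °C humidified. Signal: OD615 turbidity measurement. Benchmarks: positive control amphotericin B 10 µg/mL.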
PostGolgi yeast = growth inhibition of a yeast mutant, post-Golgi transport screen. post-Golgi transport phenotypic cell assay. inhibition, % at 10 µM. 98,000 compounds, 0.9% hits. AID 739;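 further: yeast cells grown in 1536-well plates; yeast grown about 18 h at 30C before absorbance read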
Large screens that a line does not name were inactive. The entries come from a sample that favours hits as a whole. Unless noted, no stated cut-off is given here; in the data, active means inhibition above about 30%; inactive means the rest.

Cc1onc(-c2ccccc2)c1C(=O)Nc1sc2c(c1C#N)CCC2	PostGolgi ctrl 43.6
COc1ccc(C(=O)n2c(SC)nc3cc4c(cc32)OCCO4)cc1	none
CC(C)(C)C(=O)C(Cc1ccccc1Cl)n1cncn1 (configuration not stated)	PostGolgi ctrl 93.6, PostGolgi yeast 99.4
Cc1cccc(NC(=O)CSc2nnnn2C)n1	none
CCn1c(=N)n(CC(=O)C23CC4CC(CC(C4)C2)C3)c2ccccc21	PostGolgi ctrl 34.7
CCCOc1ccc(S(=O)(=O)n2cc(Br)c(=O)[nH]c2=O)cc1	PostGolgi ctrl 42
Cc1cc(C)c(Cn2cnc(-c3ccc([N+](=O)[O-])cc3)c2)c(C)c1	PostGolgi ctrl 33
Cc1cccc(-c2noc(-c3ccccc3C(=O)NCC3CCCO3)n2)c1 (configuration not stated)	PostGolgi ctrl 30.6
O=C1CCCc2ccccc2N1Cc1ccccc1Cl	PostGolgi ctrl 34.4
Cc1ccc(OCc2nc(C#N)c(NCc3ccc4c(c3)OCO4)o2)cc1	PostGolgi ctrl 31.2
COc1cccc(NC(=O)c2ccccc2-c2nc(-c3cccc(C)c3)no2)c1	PostGolgi ctrl 34.3
Cc1nc(N/N=C/c2ccccn2)sc1C	BB579 growth dn 44 (no result: PostGolgi ctrl, PostGolgi yeast)
CCN(Cc1ccncc1)S(=O)(=O)c1ccc(C(C)=O)cc1	none
CC(C)Oc1ccccc1C1CC(=O)Nc2cc3c(cc21)OCO3 (configuration not stated)	PostGolgi ctrl 31
O=C(/C=C/NNC(=O)c1cccc(Br)c1)c1cccc(Br)c1	Yeast life ext 28
CC(C)CNC(=O)c1ccc(NC(=O)c2ccccc2[N+](=O)[O-])cc1	none (no result: PostGolgi ctrl, PostGolgi yeast)
Cc1ccccc1N1CCN(C2=NC(=O)/C(=C\c3cccs3)S2)CC1	none (no result: PostGolgi ctrl, PostGolgi yeast)
CC1CCCN(C(=O)c2ccc3c(=O)n(Cc4ccc5c(c4)OCO5)c(=S)[nH]c3c2)C1 (configuration not stated)	PostGolgi ctrl 46.5
CCCCNC(=O)COC(=O)c1ccc(Cl)c(S(=O)(=O)N2CCCC2)c1	none
Cc1cccc(NS(=O)(=O)c2cccc3nsnc23)c1	none
O=C1c2ccccc2C(=O)N1CCCCN(C(=O)c1ccco1)c1ccc(Cl)cc1	PostGolgi ctrl 31
COC(=O)c1c(NC(=O)Cc2cccs2)sc(C(=O)N2CCCCC2)c1C	Yeast life ext 29
COC(=O)/C(=C/Nc1ccccc1)[N+](=O)[O-]	none
Nc1nc(NCc2ccccc2)nc(Nc2cccc(F)c2)c1[N+](=O)[O-]	none
Cn1c(Cc2cccs2)nnc1SC/C=C/c1ccccc1	PostGolgi ctrl 52
Cc1ccc(Oc2ccc(-c3nc(N)nc(N)n3)cc2)cc1C	PostGolgi ctrl 50
N#Cc1ccccc1Sc1ccccc1C(=O)Nc1ccc(Br)cc1	PostGolgi ctrl 37
COC(=O)c1cc(=O)n(-c2ccccc2)c(=Nc2ccccc2)s1	Yeast life ext 32.9 (no result: PostGolgi ctrl, PostGolgi yeast)
Cc1ccc(CNc2nc(N)c([N+](=O)[O-])c(Nc3cccc(F)c3)n2)cc1	PostGolgi ctrl 46.4
CCCCc1ccc(NC(=S)Nc2ccc(Nc3ccc(OC)cc3)cc2)cc1	BB579 growth dn 55.5 (no result: PostGolgi ctrl, PostGolgi yeast)
N#Cc1cnn(-c2nc(SCc3ccccc3)nc3sc4c(c23)CCCC4)c1N	PostGolgi ctrl 34.1
Cc1ccc2nc(/C(C#N)=C\c3ccc(N4CCOCC4)o3)[nH]c2c1	none (no result: Yeast life ext, PostGolgi ctrl, PostGolgi yeast)
CCOC(=O)c1oc2ccccc2c1NC(=O)c1ccc(Cl)s1	none
COc1ccccc1-c1nnc2sc(COc3ccc(Cl)cc3Cl)nn12	PostGolgi ctrl 40.9
CC(C)(C)c1ccc(Cn2cnc(-c3ccc([N+](=O)[O-])cc3)c2)cc1	none (no result: PostGolgi ctrl, PostGolgi yeast)
COc1ccccc1N1CCN(C(=O)c2ccc3c(Cl)c4c(nc3c2)CCCC4)CC1	Yeast life ext 28 (no result: PostGolgi ctrl, PostGolgi yeast)
c1coc(-c2nnc3sc(Cc4cccs4)nn23)c1	none
Cc1[nH]n(-c2ccccc2)c(=O)c1/C=N/N1C(=O)c2ccc3c4c(ccc(c24)C1=O)CC3	BB579 growth dn 79 (no result: PostGolgi ctrl, PostGolgi yeast)
CCOc1cc(Br)c(Br)c(C=Nc2ccc(NC(C)=O)cc2)c1O	Yeast life ext 48.9 (no result: PostGolgi ctrl, PostGolgi yeast)
COC(=O)c1c(-c2ccccc2)csc1NC(=O)c1ccco1	none
COc1ccc(NC(=O)c2cc(Cl)ccc2NC(=O)c2ccco2)c(OC)c1	none
COc1ccc(Cl)cc1NC(=O)CN1CCC(n2nnc3ccccc32)CC1	none
O=C1CCCc2ccccc2N1Cc1ccc(Cl)cc1	none
C=CCN1C(=Nc2cccnc2)SCC1(O)c1ccc(C)cc1 (configuration not stated)	PostGolgi ctrl 42.9
Cc1onc(-c2c(F)cccc2Cl)c1C(=O)NC1CCSC1=O (configuration not stated)	none
CCOC(=O)CSc1nc2cc(C(=O)NCc3ccco3)ccc2c(=O)n1C1CCCCC1	PostGolgi ctrl 45
O=C(NCCOc1ccccc1)C1CCCN1C(=O)c1cccs1 (configuration not stated)	PostGolgi ctrl 33.6
CC1=C(C(=O)OC2CCCCC2)C(c2ccc(C)o2)C2=C(CCCC2=O)N1 (configuration not stated)	none
CCOC(=O)c1c(-c2ccc(C)o2)csc1NC(=O)CN1CCOCC1	none
C#CCOC(=O)c1ccc(-n2cncn2)nc1	none
O=C(NCc1ccco1)c1cnn2c(C(F)F)cc(-c3ccccc3)nc12	none
Cc1cc(C)nc(SCc2nnc(SCC(=O)Nc3nccs3)n2Cc2ccco2)n1	none
COc1cccc(N(C(=O)c2cccs2)c2nc3ccccc3s2)c1	none
Cc1ccc(N(CC(O)CON=C2c3ccccc3-c3ccccc32)S(C)(=O)=O)cc1 (configuration not stated)	PostGolgi ctrl 67
COc1ccc(S(=O)(=O)N2CCC(C(=O)N3CCc4ccccc4C3)CC2)cc1	none
CCN(CC)c1ccc(-c2nn3c(-c4ccccc4OC)nnc3s2)cc1	PostGolgi ctrl 42.5
Nc1cc(OC(=O)c2cccs2)nn1S(=O)(=O)c1ccccc1	none
O=C1CN(C(=O)c2ccccc2)c2ccccc2N1	none
Cc1ccc(S(=O)(=O)N2CCN(C3CCN(Cc4ccccc4)CC3)CC2)cc1	PostGolgi yeast 70
Cc1cc(C(=O)OC(C)C(=O)Nc2nc(-c3ccccc3)cs2)c(C)o1 (configuration not stated)	PostGolgi ctrl 37.4
CCOc1ccccc1N(C(=O)Nc1ccc(Cl)cc1)C1=NC(C)CS1 (configuration not stated)	none (no result: PostGolgi ctrl, PostGolgi yeast)
COC(=O)c1c(NC(=O)c2ccc(N(C)S(=O)(=O)c3ccc(C)cc3)cc2)sc2c1CCCC2	none (no result: PostGolgi ctrl, PostGolgi yeast)
Cc1cc(-c2ccccc2)nc(N(C)NC(=O)c2c(F)cccc2F)c1S(C)(=O)=O	PostGolgi ctrl 30.3
